Active and inactive are the calls of the source. No cut-off for these calls is given here.
What was measured:
[1] = test system: Trypanosoma cruzi; test: (§1) Antitrypanosomal activity against GFP-expressing intracellular Trypanosoma cruzi Y trypomastigotes infected in african green monkey Vero cells assessed as decrease in infection level incubated for 72 hrs by fluorescence based microplate reader analysis; format: functional, organism-based
In short: (§2)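 Vero cells infected with GFP-expressing T. cruzi Y-strain parasites. After parasite removal, compounds were added at one-tenth of their Vero CC50. At 72 h postinfection, cells were lysed and parasite fluorescence was read. Percentage of infected cells and amastigotes per 100 cells were also determined, with nifurtimox as reference.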

[2] = test system: Trypanosoma cruzi; test: as §1, with “reduction” for “decrease”, “infected cell percentage at 20 uM” for “infection level”, “hrs in the presence of nifurtimox” for “hrs”; format: functional, organism-based
In short: (§3)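 GFP T. cruzi Y-infected Vero cells were cotreated after parasite removal with nifurtimox at 35 μM plus test compound at 20 μM or 40 μM. At 72 h postinfection, percentage of infected cells was determined against nontreated infected controls. Significance was set at p < 0.05.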

[3] = test system: Trypanosoma cruzi; test: Antitrypanosomal activity against GFP-expressing intracellular Trypanosoma cruzi Y trypomastigotes infected in african green monkey Vero cells assessed as inhibition of parasite proliferation incubated for 72 hrs by fluorescence based microplate reader analysis
[4] = test system: Trypanosoma cruzi; test: (§4) Antitrypanosomal activity against GFP-expressing intracellular Trypanosoma cruzi Y trypomastigotes infected in african green monkey Vero cells assessed as decrease in number of amastigotes/100 cells incubated for 72 hrs by fluorescence based microplate reader analysis; format: functional, organism-based; in short: as §2
[5] = test system: Vero; test: Cytotoxicity against african green monkey Vero cells at 10 to 600 uM incubated for 72 hrs by resazurin dye based fluorescence assay; format: toxicity, cell-based; conditions: chlorocebus sabaeus, dose 10-600 µM
In short: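 Vero cells were exposed to compounds at 10–600 μM for 72 h at 37 °C. Viability was read by resazurin fluorescence at 590 nm. CC50 was taken as the concentration reducing cell proliferation by 50%, reported ± standard deviation.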

[6] = test system: Trypanosoma cruzi; test: as §4, with “reduction” for “decrease”, “infected cell percentage at 40 uM” for “number of amastigotes/100 cells”, “hrs in the presence of nifurtimox” for “hrs”; format: functional, organism-based; in short: as §3

For `CCCCCCCCCCCCCCCCCC(=O)NCc1ccccn1`, the Activity [1] was “Active”, the Activity [2] was “Active” and the IC50 [3] was 16.4 µM. For the same compound, the Activity [4] was “Active” and the Activity [5] was “Non-Toxic”.
With `CCCCCCCCCCCCCCCC(=O)NCc1ccncc1` the Activity [5] was “Non-Toxic”.
With `CCCCCCCC/C=C/CCCCCCCC(=O)NCc1cccnc1` the Activity [5] was “Non-Toxic”.
`CCCCC/C=C\C/C=C\CCCCCCCC(=O)NCc1cccnc1` was tested, and the Activity [5] was “Non-Toxic”.
With `CCCCC/C=C\C/C=C\CCCCCCCC(=O)NCc1ccccn1` the Activity [5] was “Non-Toxic”.
`CCCCCCCC/C=C\CCCCCCCC(=O)NCc1ccccn1` was tested, and the Activity [5] was “Non-Toxic”.
In the case of `CC/C=C/C/C=C/C/C=C/CCCCCCCC(=O)O`, the Activity [5] is reported as “Toxic”.
With `CCCCCCCCCCCC(=O)NCc1ccccn1` the IC50 [3] was over 100 µM and the Activity [5] was “Non-Toxic”.
In the case of `CCCCCCCCCCCC(=O)NCc1cccnc1`, the Activity [5] is reported as “Non-Toxic”.
`CC/C=C\C/C=C\C/C=C\CCCCCCCC(=O)NCc1cccnc1` was tested, and the Activity [5] was “Non-Toxic”.
`CCCCCCCC/C=C/CCCCCCCC(=O)NCc1ccccn1` was tested, and the Activity [1] was “Active”, the IC50 [3] was 47.6 µM and the Activity [4] was “Active”. For the same compound, the Activity [6] was “Active” and the Activity [5] was “Non-Toxic”.
In the case of `CC/C=C\C/C=C\C/C=C\CCCCCCCC(=O)NCc1ccccn1`, the Activity [5] is reported as “Non-Toxic”.
`CC(=O)NCc1ccncc1` was tested, and the Activity [5] was “Non-Toxic”.
In the case of `CCCCCCCCC/C=C\CCCCCCC(=O)O`, the Activity [5] is reported as “Toxic”.
In the case of `CCCCC/C=C/C/C=C/CCCCCCCC(=O)O`, the Activity [5] is reported as “Toxic”.
In the case of `CCCCCCCCCCCCCCCCCC(=O)NCc1ccncc1`, the Activity [5] is reported as “Non-Toxic”.
For `CCCCCCCC/C=C/CCCCCCCC(=O)NCc1ccncc1`, the Activity [5] was “Non-Toxic”.
In the case of `CCCCCCCC/C=C\CCCCCCCC(=O)NCc1cccnc1`, the Activity [5] is reported as “Non-Toxic”.
In the case of `CCCCCCCCCCCCCCCCCC(=O)NCc1cccnc1`, the Activity [5] is reported as “Non-Toxic”.
For `CCCCCC(=O)NCc1ccncc1`, the Activity [5] was “Non-Toxic”.
For `CCCCCCCCCCCC(=O)NCc1ccncc1`, the Activity [5] was “Non-Toxic”.
